Active and inactive are the calls of the source. The rule behind the calls is not given here.
Columns and labels:
Homo sapiens = organism: Homo sapiens; assay: Binding affinity to cysteine-269 residue of human protein phosphatase 2A catalytic subunit at 0.6 uM after 2 hrs by MALDI-TOF MS analysis
Method in brief: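 Purified PP2A (0.5 unit) incubated with or without ligand at 0.6 in 25 mM Tris-HCl, 137 mM NaCl, pH 7.5, 30 °C, 2 h. Samples boiled in SDS loading buffer with DTT and run on 10% gel. PP2Ac band reduced with DTT, alkylated with acrylamide and trypsin-digested. Peptide masses (MALDI-TOF MS) compared with native PP2Ac to find the adduct-bearing fragment.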

[1] = Inhibition of protein phosphatase 2A
[2] = Inhibition of protein phosphatase 1

C[C@@](O)(/C=C/[C@H]1CC=CC(=O)O1)[C@@H](C[C@@H](O)\C=C/C=C\C=C\CO)OP(=O)(O)O [FOSTRIECIN]
Activity (Homo sapiens): Active | IC50 [1]: 1.5 nM | IC50 [2]: 45 µM

From ChEMBL document CHEMBL1152684 (Bioorg Med Chem, 2009)
